This is an account of results in ChEMBL document CHEMBL1240500, “Peptidyl alpha-ketoamides with nucleobases, methylpiperazine, and dimethylaminoalkyl substituents as calpain inhibitors” (J Med Chem, 2010).

One data set deals with Cathepsin B (Homo sapiens, UniProt P07858). As to the kind of experiment: Inhibition of human liver cathepsin B.
Details: not given
Summed up: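 Human liver cathepsin B was DTT-activated (final 0.4 µM) in 0.1 M NaHPO4 pH 6.0 with 1.25 mM EDTA, 0.01% Brij and <5% DMSO. Cbz-Arg-Arg-AMC was used at 0.5, 0.2 and 0.1 µM, with ≥5 inhibitor concentrations. AMC fluorescence was read at ex 360/em 465 nm. Ki was taken from Dixon plots of 1/v versus [I].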
Compound `CCC(NC(=O)[C@H](CC(C)C)NC(=O)OCc1ccccc1)C(=O)C(=O)NCCCn1cnc2c(N)nc(OC)nc21` (some centres not stated) registered a Ki of 880 nM.
The same measure, in the same setting: for `CC(C)C[C@H](NC(=O)OCc1ccccc1)C(=O)NC(Cc1ccccc1)C(=O)C(=O)NCCCN(C)C` (some centres not stated) the value was 75500 nM; for `COc1nc(N)c2ncn(CCCNC(=O)C(=O)C(Cc3ccccc3)NC(=O)[C@H](CC(C)C)NC(=O)OCc3ccccc3)c2n1` (some centres not stated), 2340 nM; for `CC(C)C[C@H](NC(=O)OCc1ccccc1)C(=O)NC(Cc1ccccc1)C(=O)C(=O)NCCCn1cnc2c(N)ncnc21` (some centres not stated), 1750 nM.
Still for that read-out and setting: for `CCC(NC(=O)[C@H](CC(C)C)NC(=O)OCc1ccccc1)C(=O)C(=O)NCCCN1CCN(C)CC1` (some centres not stated) the value was 1420 nM; for `CC(C)C[C@H](NC(=O)OCc1ccccc1)C(=O)NC(Cc1ccccc1)C(=O)C(=O)NCCCn1ccc(N)nc1=O` (some centres not stated), 440 nM.

Test system in the next data set: not listed separately
The data set is described as follows: Drug level in C57BL/6 mouse brain at 24 mg/kg, sc after 2 hrs by HPLC analysis. Particulars: read-out: Drug uptake. The format is ADME, organism-based. The arrangement: dose 24 mg/kg, route subcutaneous. Put shortly:
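7-week-old female C57BL/6 mice (N = 3 per time point) got 24 mg/kg subcutaneously, were perfused with buffered saline at 37 °C, and were killed at 1, 2, 4 or 8 h. Brain was homogenized 5% w/v in water with internal standard spiked in. LC-MS/MS used ESI+ MRM and a Symmetry Shield C18 column. Quantitation was by peak-area ratio against plasma calibration standards.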
In the case of `CCC(NC(=O)[C@H](CC(C)C)NC(=O)OCc1ccccc1)C(=O)C(=O)NCCCN1CCN(C)CC1` (some centres not stated), the concentration at 2 h came to 1140 ng/g.

Another data set addresses T1, Calpain-1 catalytic subunit (Sus scrofa, UniProt P35750).
T1 sequence (P35750 whole entry): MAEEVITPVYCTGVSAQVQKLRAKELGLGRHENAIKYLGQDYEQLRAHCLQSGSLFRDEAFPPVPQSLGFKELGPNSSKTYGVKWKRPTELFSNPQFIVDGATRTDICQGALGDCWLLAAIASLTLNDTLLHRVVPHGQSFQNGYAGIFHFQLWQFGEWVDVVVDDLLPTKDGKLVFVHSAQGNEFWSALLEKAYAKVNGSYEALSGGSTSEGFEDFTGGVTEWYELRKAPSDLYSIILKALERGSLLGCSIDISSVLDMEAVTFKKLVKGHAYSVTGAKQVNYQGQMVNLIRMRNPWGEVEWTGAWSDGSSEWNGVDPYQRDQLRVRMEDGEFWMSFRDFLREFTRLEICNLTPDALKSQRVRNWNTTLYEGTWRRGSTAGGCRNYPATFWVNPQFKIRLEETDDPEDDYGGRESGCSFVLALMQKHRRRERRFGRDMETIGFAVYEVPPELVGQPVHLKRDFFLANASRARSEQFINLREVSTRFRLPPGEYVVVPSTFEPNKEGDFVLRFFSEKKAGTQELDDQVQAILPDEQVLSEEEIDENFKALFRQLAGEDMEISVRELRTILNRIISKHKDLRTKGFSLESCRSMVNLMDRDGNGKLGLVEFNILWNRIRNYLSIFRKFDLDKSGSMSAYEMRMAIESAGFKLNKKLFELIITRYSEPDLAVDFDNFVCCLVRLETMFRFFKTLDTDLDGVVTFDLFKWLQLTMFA
As to the kind of experiment: Inhibition of porcine erythrocyte calpain 1.
Details: not given
`CCC(NC(=O)[C@H](CC(C)C)NC(=O)OCc1ccccc1)C(=O)C(=O)NCCCn1cnc2c(N)nc(OC)nc21` (some centres not stated) came in with a Ki of 23 nM.
The same measure, in the same setting: for `CC(C)C[C@H](NC(=O)OCc1ccccc1)C(=O)NC(Cc1ccccc1)C(=O)C(=O)NCCCN(C)C` (some centres not stated) the value was 226 nM; for `COc1nc(N)c2ncn(CCCNC(=O)C(=O)C(Cc3ccccc3)NC(=O)[C@H](CC(C)C)NC(=O)OCc3ccccc3)c2n1` (some centres not stated), 41 nM.
`CC(C)C[C@H](NC(=O)OCc1ccccc1)C(=O)NC(Cc1ccccc1)C(=O)C(=O)NCCCn1cnc2c(N)ncnc21` (some centres not stated) yielded an inhibition constant (Ki) of 55 nM.
For `CCC(NC(=O)[C@H](CC(C)C)NC(=O)OCc1ccccc1)C(=O)C(=O)NCCCN1CCN(C)CC1` (some centres not stated), the inhibition constant Ki turned out to be 640 nM.
On the same count and under the same terms, for `CC(C)C[C@H](NC(=O)OCc1ccccc1)C(=O)NC(Cc1ccccc1)C(=O)C(=O)NCCCn1ccc(N)nc1=O` (some centres not stated) the value was 480 nM.

A further data set addresses T2, Calpain-2 catalytic subunit (Sus scrofa, UniProt P43367).
T2 sequence (P43367 whole entry): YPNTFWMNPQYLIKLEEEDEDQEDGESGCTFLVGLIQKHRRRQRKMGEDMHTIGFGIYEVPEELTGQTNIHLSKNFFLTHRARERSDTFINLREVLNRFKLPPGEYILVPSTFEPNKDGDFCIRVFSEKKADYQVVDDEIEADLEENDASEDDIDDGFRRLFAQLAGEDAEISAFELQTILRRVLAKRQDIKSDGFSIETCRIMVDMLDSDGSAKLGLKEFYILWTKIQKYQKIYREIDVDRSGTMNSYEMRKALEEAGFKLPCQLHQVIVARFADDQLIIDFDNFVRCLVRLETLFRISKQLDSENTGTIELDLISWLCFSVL
The data set is described as follows: Inhibition of porcine kidney calpain 2.
Details: not given
Compound `CCC(NC(=O)[C@H](CC(C)C)NC(=O)OCc1ccccc1)C(=O)C(=O)NCCCn1cnc2c(N)nc(OC)nc21` (some centres not stated) registered an inhibitory constant (Ki) of 77 nM.
`CC(C)C[C@H](NC(=O)OCc1ccccc1)C(=O)NC(Cc1ccccc1)C(=O)C(=O)NCCCN(C)C` (some centres not stated) returned a Ki of 844 nM.
The same measure, in the same setting: for `COc1nc(N)c2ncn(CCCNC(=O)C(=O)C(Cc3ccccc3)NC(=O)[C@H](CC(C)C)NC(=O)OCc3ccccc3)c2n1` (some centres not stated) the value was 209 nM.
The same measure, in the same setting: for `CC(C)C[C@H](NC(=O)OCc1ccccc1)C(=O)NC(Cc1ccccc1)C(=O)C(=O)NCCCn1cnc2c(N)ncnc21` (some centres not stated) the value was 68 nM.
On the same count and under the same terms, for `CCC(NC(=O)[C@H](CC(C)C)NC(=O)OCc1ccccc1)C(=O)C(=O)NCCCN1CCN(C)CC1` (some centres not stated) the value was 286 nM; for `CC(C)C[C@H](NC(=O)OCc1ccccc1)C(=O)NC(Cc1ccccc1)C(=O)C(=O)NCCCn1ccc(N)nc1=O` (some centres not stated), 438 nM.

For a further data set, the target named is T3, Calpain-1 catalytic subunit (Sus scrofa) (UniProt P35750).
T3 sequence (whole entry): T1 sequence (P35750 whole entry)
The data set is described as follows: Ratio of compound Ki to AK295 Ki for porcine erythrocyte calpain 1.
Details: not given
As for `CCC(NC(=O)[C@H](CC(C)C)NC(=O)OCc1ccccc1)C(=O)C(=O)NCCCn1cnc2c(N)nc(OC)nc21` (some centres not stated), the Ratio stood at 3.
With `COc1nc(N)c2ncn(CCCNC(=O)C(=O)C(Cc3ccccc3)NC(=O)[C@H](CC(C)C)NC(=O)OCc3ccccc3)c2n1` (some centres not stated), the Ratio was 3.
Still for that read-out and setting: for `CC(C)C[C@H](NC(=O)OCc1ccccc1)C(=O)NC(Cc1ccccc1)C(=O)C(=O)NCCCn1cnc2c(N)ncnc21` (some centres not stated) the value was 3.

As a reminder, the Ki is a measure of affinity in units of concentration, obtained from inhibition or displacement. Read a low Ki as a stronger hold on the target.
